Published values collected from several papers.
Cell line: T47D
Effect on: cell growth or viability

Structure (SMILES)	technique	tested at	time	quantity	value
CC/C(=C(/c1ccc(OCCNC)cc1)c1ccc(B2OC(C)(C)C(C)(C)O2)cc1)c1ccccc1	–	–	5 days	IC50	8730 nM
COc1cccc(Oc2ccccc2NC(=O)CNC(=O)c2cccc3ccccc23)c1	SRB	–	48 h	GI50	138 nM
CCCCCCCC(=O)NCC(=O)OC	MTT	10 µM	48 h	inhibition	23%
COc1ccccc1/C=C/C(=O)c1ccc(OC)c(S(N)(=O)=O)c1	SRB	10 µM	–	inhibition	83%
CC/C(=C(\c1ccc(O)cc1)c1ccc(OCCNC)cc1)c1ccccc1	–	–	5 days	IC50	4290 nM
O=C1C[C@@H](c2ccc(O)cc2)Oc2cc(O)cc(O)c21	MTT	–	48 h	IC50	4170 nM
O=C1Nc2ccccc2C1=NNc1nnc2n1N=C(c1ccccc1)CS2	SRB	10 µM	–	inhibition	36%
COc1ccc(-c2ccc(-c3ccc(C(=N)N)nc3)s2)cc1Cl	SRB	–	–	GI50	1990 nM
CC[C@H](C)C(=O)O[C@H]1C[C@H](O)C=C2C=C[C@H](C)[C@H](CC[C@@H](O)C[C@@H](O)CC(=O)O)[C@H]21	SRB	–	72 h	IC50	133 µg/mL
COc1ccc(-c2ccc(-c3ccc(C(=N)N)nc3)s2)cc1	SRB	–	–	GI50	1920 nM
COc1ccc(C(=O)/C=C/c2cccc(Cl)c2)cc1S(N)(=O)=O	SRB	–	48 h	GI50	2100 nM
